# Experiments:
# Melanocortin receptor 3 [1] = biological target: T1, Melanocortin receptor 3 (Homo sapiens, UniProt P41968); experiment: biochemical; type: cell-based, HEK293
# Melanocortin receptor 4 [2] = biological target: T2, Melanocortin receptor 4 (Homo sapiens, UniProt P32245); experiment: biochemical; type: cell-based, HEK293
# Melanocortin receptor 5 [3] = biological target: T3, Melanocortin receptor 5 (Homo sapiens, UniProt P33032); experiment: Agonist activity at human MC5 receptor expressed in HEK293 cells assessed as intracellular cAMP accumulation; type: functional, cell-based
# Outline: (§1)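 HEK293 cells stably transfected with the receptor, seeded 48 h ahead at 50000 cells/well. Preincubated 1 min at 37 °C in Earle's balanced salt solution with 0.5 mM IBMX, then exposed to peptide for 3 min at 37 °C. cAMP measured by [3H]cAMP/PKA competition against a standard curve.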
# [4] = biological target: T4, Melanocyte-stimulating hormone receptor (Homo sapiens, UniProt Q01726); experiment: Displacement of [125I][Nle4,D-Phe7]alpha-MSH from human MC1 receptor expressed in HEK293 cells; type: cell-based
# Outline: (§2)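 Whole stably transfected HEK293 cells seeded 48 h before assay at 50000 cells/well. Binding buffer: MEM, 25 mM HEPES pH 7.4, 0.2% BSA, 1 mM 1,10-phenanthroline, leupeptin, bacitracin. Cells washed, lysed with NaOH/Triton X-100, gamma-counted. IC50 is mean of two triplicate experiments.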
# Target sequence in this assay (Q01726 whole entry): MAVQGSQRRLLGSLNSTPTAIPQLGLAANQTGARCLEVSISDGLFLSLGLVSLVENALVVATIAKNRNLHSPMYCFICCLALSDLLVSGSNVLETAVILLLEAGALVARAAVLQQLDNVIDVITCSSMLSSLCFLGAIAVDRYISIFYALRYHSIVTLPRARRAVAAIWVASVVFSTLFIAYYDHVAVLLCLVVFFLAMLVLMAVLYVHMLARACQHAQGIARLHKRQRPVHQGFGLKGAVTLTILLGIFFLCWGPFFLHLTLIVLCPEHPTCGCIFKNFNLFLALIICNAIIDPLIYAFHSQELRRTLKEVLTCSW
# Melanocortin receptor 5 [5] = biological target: T3, Melanocortin receptor 5; experiment: Displacement of [125I][Nle4,D-Phe7]alpha-MSH from human MC5 receptor expressed in HEK293 cells; type: cell-based
# Outline: as §2
# Melanocortin receptor 3 [6] = biological target: T1, Melanocortin receptor 3; experiment: Antagonist activity at human MC3 receptor expressed in HEK293 cells assessed as inhibition of MT2 induced intracellular cAMP accumulation; type: functional, cell-based; details: for Kb: read-out: pA2 (converted)
# Melanocortin receptor 4 [7] = biological target: T2, Melanocortin receptor 4; experiment: Agonist activity at human MC4 receptor expressed in HEK293 cells assessed as intracellular cAMP accumulation at 10 uM; type: functional, cell-based
# Outline: (§3)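 Stably transfected HEK293 cells seeded 48 h before assay at 50000 cells/well. Cells preincubated 1 min at 37 °C in Earle's balanced salt solution with 0.5 mM IBMX, then exposed to 10 μM peptide for 3 min at 37 °C. Cells boiled 7 min, cAMP measured by [3H]cAMP/PKA competition with a standard curve. Result expressed as percent of cAMP produced by 10 μM MT-II.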
# [8] = biological target: T4, Melanocyte-stimulating hormone receptor; experiment: Agonist activity at human MC1 receptor expressed in HEK293 cells assessed as intracellular cAMP accumulation; type: functional, cell-based
# Outline: (§4)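 Stably transfected HEK293 cells seeded 48 h before assay at 50000 cells/well. Cells preincubated 1 min at 37 °C in Earle's balanced salt solution with 0.5 mM IBMX, then exposed to varying peptide concentrations for 3 min at 37 °C. Cells boiled 7 min, cAMP quantified by [3H]cAMP/PKA competition against a standard curve.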
# Target sequence in this assay (Q01726 whole entry): as above
# Melanocortin receptor 5 [9] = biological target: T3, Melanocortin receptor 5; experiment: Agonist activity at human MC5 receptor expressed in HEK293 cells assessed as intracellular cAMP accumulation at 10 uM; type: functional, cell-based
# Outline: as §3
# Melanocortin receptor 3 [10] = biological target: T1, Melanocortin receptor 3; experiment: Agonist activity at human MC3 receptor expressed in HEK293 cells assessed as intracellular cAMP accumulation; type: functional, cell-based
# Outline: as §4
# Melanocortin receptor 3 [11] = biological target: T1, Melanocortin receptor 3; experiment: Agonist activity at human MC3 receptor expressed in HEK293 cells assessed as intracellular cAMP accumulation at 10 uM relative to MT2; type: functional, cell-based
# Outline: as §3
# Melanocortin receptor 4 [12] = biological target: T2, Melanocortin receptor 4; experiment: Agonist activity at human MC4 receptor expressed in HEK293 cells assessed as intracellular cAMP accumulation at 10 uM relative to MT2; type: functional, cell-based
# Outline: as §3
# [13] = biological target: T4, Melanocyte-stimulating hormone receptor; experiment: Agonist activity at human MC1 receptor expressed in HEK293 cells assessed as intracellular cAMP accumulation at 10 uM relative to MT2; type: functional, cell-based
# Outline: as §3
# Target sequence in this assay (Q01726 whole entry, looked up): as the sequence (Q01726 whole entry) above
# Melanocortin receptor 5 [14] = biological target: T3, Melanocortin receptor 5; experiment: Agonist activity at human MC5 receptor expressed in HEK293 cells assessed as intracellular cAMP accumulation at 10 uM relative to MT2; type: functional, cell-based
# Outline: as §3
# [15] = biological target: T4, Melanocyte-stimulating hormone receptor; experiment: Agonist activity at human MC1 receptor expressed in HEK293 cells assessed as intracellular cAMP accumulation at 10 uM; type: functional, cell-based
# Outline: as §3
# Target sequence in this assay (Q01726 whole entry, looked up): as the sequence (Q01726 whole entry) above
# Melanocortin receptor 5 [16] = biological target: T3, Melanocortin receptor 5; experiment: Antagonist activity at human MC5 receptor expressed in HEK293 cells assessed as inhibition of MT2 induced intracellular cAMP accumulation; type: functional, cell-based; details: read-out: pA2 (converted)
# Melanocortin receptor 3 [17] = biological target: T1, Melanocortin receptor 3; experiment: Agonist activity at human MC3 receptor expressed in HEK293 cells assessed as intracellular cAMP accumulation at 10 uM; type: functional, cell-based
# Outline: as §3
# Melanocortin receptor 4 [18] = biological target: T2, Melanocortin receptor 4; experiment: Agonist activity at human MC4 receptor expressed in HEK293 cells assessed as intracellular cAMP accumulation; type: functional, cell-based
# Outline: as §1
# T1 sequence (P41968 whole entry): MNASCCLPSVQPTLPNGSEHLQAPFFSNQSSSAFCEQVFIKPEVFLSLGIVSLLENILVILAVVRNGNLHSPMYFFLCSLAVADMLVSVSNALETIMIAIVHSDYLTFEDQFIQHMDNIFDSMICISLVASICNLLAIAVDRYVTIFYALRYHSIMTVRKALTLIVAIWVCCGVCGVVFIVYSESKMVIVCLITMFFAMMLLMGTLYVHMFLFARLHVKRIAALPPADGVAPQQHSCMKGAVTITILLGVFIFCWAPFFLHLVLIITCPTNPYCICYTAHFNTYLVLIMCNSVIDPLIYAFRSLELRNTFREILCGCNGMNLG
# T3 sequence (P33032 whole entry): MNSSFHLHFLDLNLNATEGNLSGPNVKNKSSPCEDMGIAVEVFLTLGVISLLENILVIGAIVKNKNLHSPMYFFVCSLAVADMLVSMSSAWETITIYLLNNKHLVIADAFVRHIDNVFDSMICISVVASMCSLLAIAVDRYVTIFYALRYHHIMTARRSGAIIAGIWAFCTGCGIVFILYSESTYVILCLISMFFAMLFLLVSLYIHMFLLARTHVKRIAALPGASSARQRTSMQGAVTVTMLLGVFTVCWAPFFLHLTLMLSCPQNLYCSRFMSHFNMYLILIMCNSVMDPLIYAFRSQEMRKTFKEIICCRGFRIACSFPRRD
# T2 sequence (P32245 whole entry): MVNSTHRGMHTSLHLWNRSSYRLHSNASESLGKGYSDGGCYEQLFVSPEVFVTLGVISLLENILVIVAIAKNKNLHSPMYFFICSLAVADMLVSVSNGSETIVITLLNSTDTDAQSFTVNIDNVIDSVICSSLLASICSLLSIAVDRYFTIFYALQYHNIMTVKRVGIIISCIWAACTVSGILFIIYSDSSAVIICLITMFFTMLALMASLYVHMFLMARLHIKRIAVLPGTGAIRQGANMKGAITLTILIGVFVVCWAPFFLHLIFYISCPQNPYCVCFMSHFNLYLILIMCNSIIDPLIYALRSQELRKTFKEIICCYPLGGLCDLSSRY
SMILES,IC50 (Melanocortin receptor 3 [1]),IC50 (Melanocortin receptor 4 [2]),EC50 (Melanocortin receptor 5 [3]),IC50 [4],IC50 (Melanocortin receptor 5 [5]),Kb (Melanocortin receptor 3 [6]),Activity (Melanocortin receptor 4 [7]),EC50 [8],Activity (Melanocortin receptor 5 [9]),EC50 (Melanocortin receptor 3 [10]),Activity (Melanocortin receptor 3 [11]),Activity (Melanocortin receptor 4 [12]),Activity [13],Activity (Melanocortin receptor 5 [14]),Activity [15],Kb (Melanocortin receptor 5 [16]),Activity (Melanocortin receptor 3 [17]),Ki (Melanocortin receptor 3 [1]; hek293),pA2 (Melanocortin receptor 3 [6]; hek293),EC50 (Melanocortin receptor 4 [18])
NC(=O)[C@@H]1CCCCNC(=O)CCCC(=O)N2CCC[C@H]2C(=O)N[C@H](Cc2ccc3ccccc3c2)C(=O)N[C@@H](CCCN=C(N)N)C(=O)N[C@@H](Cc2c[nH]c3ccccc23)C(=O)N1,11 nM,330 nM,23 nM,> 10000 nM,27 nM,0.158 nM,–,–,–,–,–,–,–,–,–,–,–,–,–,–
CCCC[C@@H]1NC(=O)CCC(=O)NCCCC[C@@H](C(N)=O)NC(=O)[C@H](Cc2c[nH]c3ccccc23)NC(=O)[C@H](CCCN=C(N)N)NC(=O)[C@@H](Cc2ccccc2)NC1=O,84 nM,930 nM,> 1000 nM,> 10000 nM,520 nM,–,–,–,–,–,–,–,–,–,–,–,–,–,–,–
N=C(N)NCCC[C@@H]1NC(=O)[C@@H](Cc2ccccc2)NC(=O)c2nccnc2C(=O)NCCCC[C@@H](C(N)=O)NC(=O)[C@H](Cc2c[nH]c3ccccc23)NC1=O,1100 nM,> 10000 nM,–,412 nM,> 10000 nM,–,0%,> 10000 nM,0%,27 nM,70%,0%,60%,0%,–,–,–,–,–,–
NC(=O)[C@@H]1CCCCNC(=O)c2cccc(n2)C(=O)N[C@H](Cc2ccc3ccccc3c2)C(=O)N[C@@H](CCCN=C(N)N)C(=O)N[C@@H](Cc2c[nH]c3ccccc23)C(=O)N1,> 1000 nM,> 1000 nM,–,> 10000 nM,> 10000 nM,–,–,–,–,–,–,–,–,–,–,–,–,–,–,–
N=C(N)NCCC[C@@H]1NC(=O)[C@@H](Cc2ccccc2)NC(=O)[C@@H]2CCCN2C(=O)/C=C\C(=O)NCCCC[C@@H](C(N)=O)NC(=O)[C@H](Cc2c[nH]c3ccccc23)NC1=O,> 1000 nM,160 nM,–,> 10000 nM,790 nM,–,0%,–,0%,100 nM,80%,0%,0%,0%,0%,–,–,–,–,–
CCCC[C@@H]1NC(=O)CCC(=O)NCCCC[C@@H](C(N)=O)NC(=O)[C@H](Cc2c[nH]c3ccccc23)NC(=O)[C@H](CCCN=C(N)N)NC(=O)[C@@H](Cc2ccc3ccccc3c2)NC1=O,12 nM,300 nM,–,2000 nM,17 nM,5.01 nM,–,> 1000 nM,–,–,–,–,–,–,–,2 nM,–,–,–,–
N=C(N)NCCC[C@@H]1NC(=O)[C@@H](Cc2ccc3ccccc3c2)NC(=O)c2cccc(n2)C(=O)NCCCC[C@@H](C(N)=O)NC(=O)[C@H](Cc2c[nH]c3ccccc23)NC1=O,–,–,–,–,–,–,0%,–,0%,–,0%,0%,0%,0%,0%,–,0%,–,–,–
N=C(N)NCCC[C@@H]1NC(=O)[C@@H](Cc2ccccc2)NC(=O)c2cccc(n2)C(=O)NCCCC[C@@H](C(N)=O)NC(=O)[C@H](Cc2c[nH]c3ccccc23)NC1=O,> 10000 nM,> 10000 nM,–,> 10000 nM,> 10000 nM,–,0%,> 1000 nM,0%,–,0%,0%,15%,0%,–,–,0%,–,–,–
NC(=O)[C@@H]1CCCCNC(=O)c2nccnc2C(=O)N[C@H](Cc2ccc3ccccc3c2)C(=O)N[C@@H](CCCN=C(N)N)C(=O)N[C@@H](Cc2c[nH]c3ccccc23)C(=O)N1,23 nM,> 1000 nM,–,707 nM,230 nM,–,–,> 3000 nM,–,–,–,–,–,–,–,–,–,–,–,–
N=C(N)NCCC[C@@H]1NC(=O)[C@@H](Cc2ccc3ccccc3c2)NC(=O)[C@@H]2CCCN2C(=O)c2ccccc2C(=O)NCCCC[C@@H](C(N)=O)NC(=O)[C@H](Cc2c[nH]c3ccccc23)NC1=O,32 nM,430 nM,–,410 nM,210 nM,–,0%,> 5000 nM,0%,–,0%,0%,80%,0%,–,–,0%,–,–,–
NC(=O)[C@@H]1CCCCNC(=O)CC[C@H](N)C(=O)N[C@@H](Cc2cnc[nH]2)C(=O)N[C@H](Cc2ccc3ccccc3c2)C(=O)N[C@@H](CCCN=C(N)N)C(=O)N[C@@H](Cc2c[nH]c3ccccc23)C(=O)N1,–,–,–,–,–,–,–,–,–,–,–,–,–,–,–,–,–,5.9 nM,10.6,–
N=C(N)NCCC[C@@H]1NC(=O)[C@@H](Cc2ccc3ccccc3c2)NC(=O)[C@@H]2CCCN2C(=O)/C=C\C(=O)NCCCC[C@@H](C(N)=O)NC(=O)[C@H](Cc2c[nH]c3ccccc23)NC1=O,20 nM,520 nM,–,> 10000 nM,120 nM,–,0%,–,0%,–,0%,0%,0%,0%,0%,–,0%,–,–,–
N=C(N)NCCC[C@@H]1NC(=O)[C@@H](Cc2ccc3ccccc3c2)NC(=O)c2nccnc2C(=O)NCCCC[C@@H](C(N)=O)NC(=O)[C@H](Cc2c[nH]c3ccccc23)NC1=O,–,–,–,–,–,–,0%,–,0%,–,0%,0%,55%,0%,–,–,0%,–,–,–
N=C(N)NCCC[C@@H]1NC(=O)[C@@H](Cc2ccccc2)NC(=O)[C@@H]2CCCN2C(=O)c2ccccc2C(=O)NCCCC[C@@H](C(N)=O)NC(=O)[C@H](Cc2c[nH]c3ccccc23)NC1=O,> 1000 nM,777 nM,–,> 10000 nM,> 1000 nM,–,0%,–,0%,95 nM,100%,0%,0%,0%,0%,–,–,–,–,–
NC(=O)[C@@H]1CCCCNC(=O)CCCC(=O)N2CCC[C@H]2C(=O)N[C@H](Cc2ccccc2)C(=O)N[C@@H](CCCN=C(N)N)C(=O)N[C@@H](Cc2c[nH]c3ccccc23)C(=O)N1,385 nM,> 1000 nM,570 nM,> 10000 nM,870 nM,–,–,–,–,29 nM,–,–,–,–,–,–,–,–,–,> 2000 nM

# Source: ChEMBL document CHEMBL1140710, “Structure-activity relationships of cyclic lactam analogues of alpha-melanocyte-stimulating hormone (alpha-MSH) targeting the human melanocortin-3 receptor” (J Med Chem, 2008)
